Test results as given in ChEMBL document CHEMBL4627381, “Licochalcone A Selectively Resensitizes ABCG2-Overexpressing Multidrug-Resistant Cancer Cells to Chemotherapeutic Drugs” (J Nat Prod, 2020).
Activity calls are given as the source filed them. No cut-off for these calls is given here.

Columns and labels:
[1] = molecular target: T1, Broad substrate specificity ATP-binding cassette transporter ABCG2 (Homo sapiens, UniProt Q9UNQ0); test: Reversal of ABCG2 (unknown origin)-mediated multidrug resistance in human H460-MX20 cells assessed as fold change in topotecan IC50 at 0.5 uM after 72 hrs by MTT assay relative to topotecan IC50; assay type: cell-based
T1 sequence (Q9UNQ0 whole entry): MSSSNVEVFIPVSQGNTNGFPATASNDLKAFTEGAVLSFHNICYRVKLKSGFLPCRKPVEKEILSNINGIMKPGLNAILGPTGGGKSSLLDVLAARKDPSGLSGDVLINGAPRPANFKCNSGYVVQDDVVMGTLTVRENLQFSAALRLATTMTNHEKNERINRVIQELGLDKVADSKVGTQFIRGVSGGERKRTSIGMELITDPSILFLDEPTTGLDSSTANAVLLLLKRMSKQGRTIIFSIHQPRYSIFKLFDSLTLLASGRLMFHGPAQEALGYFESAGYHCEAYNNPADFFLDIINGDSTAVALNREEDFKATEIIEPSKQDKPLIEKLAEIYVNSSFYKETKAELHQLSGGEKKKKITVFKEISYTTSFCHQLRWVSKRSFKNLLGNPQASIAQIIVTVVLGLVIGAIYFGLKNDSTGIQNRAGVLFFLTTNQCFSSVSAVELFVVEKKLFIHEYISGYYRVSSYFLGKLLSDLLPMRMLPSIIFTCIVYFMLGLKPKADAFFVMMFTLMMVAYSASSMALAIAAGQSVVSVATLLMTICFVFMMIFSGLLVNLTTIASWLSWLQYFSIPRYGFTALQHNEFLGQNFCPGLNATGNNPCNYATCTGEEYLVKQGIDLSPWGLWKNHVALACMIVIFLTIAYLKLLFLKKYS
Method in brief: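 Cells held drug-free 7 days, seeded at 5000 per well for 24 h, then exposed 72 h to mitoxantrone or topotecan dilutions with DMSO (≤0.5%), LCA 0.5–3.0 μM, or Ko143 1.0 μM. Viability was read by MTT. IC50 came from fitted dose-response curves of three independent experiments. Fold-reversal = IC50 without modulator divided by IC50 with modulator.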

HEK293 [2] = test: Effect on topotecan-induced cytotoxicity against HEK293 cells assessed as fold change in topotecan IC50 at 1 uM after 72 hrs by CCK8 assay relative to topotecan IC50; assay type: cell-based; details: human, hek293, 72 h
Method in brief: (§1)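 Reversal assay in parental pcDNA-HEK293 and transfected HEK293 lines (ABCB1 for colchicine, ABCC1 for etoposide, ABCG2 for mitoxantrone/topotecan). Substrate drug series was given with or without nontoxic modulator (0.5, 1.0, 2.0 or 3.0 μM) for 72 h, with a CCK-8 read-out. Fold-reversal is substrate IC50 without modulator divided by IC50 with modulator. Three independent experiments.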

[3] = molecular target: Multidrug resistance-associated protein 1 (Homo sapiens, UniProt P33527); test: Modulation of human ABCC1 expressed in HEK293/MRP1 cells assessed as increase in intracellular calcein-AM accumulation at 20 uM incubated for 10 mins by FACScan flow cytometry; assay type: cell-based
Method in brief: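 Cells held drug-free 7 days. 3 × 10^5 cells in IMDM with 5% FCS were loaded with calcein-AM for 10 min, with or without 20 μM LCA. Reference inhibitors were tariquidar 3 μM (ABCB1) and MK-571 25 μM (ABCC1). Calcein fluorescence (ex 485/em 535 nm) was read by flow cytometry; at least three independent experiments.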

[4] = molecular target: T1, Broad substrate specificity ATP-binding cassette transporter ABCG2; test: Reversal of human ABCG2-mediated multidrug resistance in HEK293/R482 cells assessed as fold-change in topotecan IC50 at 1 uM after 72 hrs by CCK8 relative to topotecan IC50; assay type: cell-based
Method in brief: (§2)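 Cells were seeded at 5000/well for 24 h, then given colchicine, etoposide, mitoxantrone or topotecan ± non-toxic modulator (0.5–3.0 μM) for 72 h, with DMSO up to 0.5%. IC50 came from fitted curves (mean ± SD, three experiments). Fold-reversal = IC50 without modulator ÷ IC50 with modulator.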

S1-M1-80 [5] = test: Cytotoxicity against human S1-M1-80 cells harboring ABCG2 (unknown origin) after 72 hrs by MTT assay; assay type: functional, cell-based; details: S1-M1-80, 72 h
Method in brief: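 Cells seeded at 5000/well, allowed 24 h, then exposed to a concentration series for 72 h at 37 °C in DMSO vehicle (up to 0.5% v/v). HEK293 lines were read with CCK-8 and cancer lines with MTT. IC50 was taken from fitted dose-response curves over at least three independent experiments. Lines were kept drug-free for 7 days before assay.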

HEK293 [6] = test: Effect on etoposide-induced cytotoxicity against HEK293 cells assessed as fold change in etoposide IC50 at 2 uM after 72 hrs by CCK8 assay relative to etoposide IC50; assay type: cell-based; details: human, hek293, 72 h; method in brief: as §1
[7] = molecular target: T1, Broad substrate specificity ATP-binding cassette transporter ABCG2; test: Reversal of human ABCG2-mediated multidrug resistance in HEK293/R482 cells assessed as fold change in mitoxantrone IC50 at 0.5 uM after 72 hrs by CCK8 assay relative to mitoxantrone IC50; assay type: cell-based; method in brief: as §2
HEK293 [8] = test: Effect on Colchicine-induced cytotoxicity against HEK293 cells assessed as fold change in colchicine IC50 at 0.5 uM after 72 hrs by CCK8 assay relative to colchicine IC50; assay type: cell-based; details: human, hek293, 72 h; method in brief: as §1
S1 [9] = test: Effect on topotecan-induced cytotoxicity against human S1 cells assessed as fold change in topotecan IC50 at 1 uM after 72 hrs by MTT assay relative to topotecan IC50; assay type: functional
Method in brief: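 Parental S1 colon and H460 lung cancer cells were exposed for 72 h to a mitoxantrone or topotecan concentration series, with or without modulator at 0.5–3.0 μM, and read by MTT. Fold-reversal is IC50 without modulator divided by IC50 with modulator, taken from dose-response curves of three independent experiments.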

S1 [10] = test: Induction of apoptosis in human S1 cells assessed as viable cells at 10 uM incubated for 48 hrs by annexin V/propidium iodide staining based flow cytometry (reference value: 94.1%); assay type: functional; details: S1, 48 h, read-out: Activity
[11] = molecular target: T1, Broad substrate specificity ATP-binding cassette transporter ABCG2; test: Reversal of human ABCG2-mediated multidrug resistance in HEK293/R482 cells assessed as fold change in mitoxantrone IC50 at 1 uM after 72 hrs by CCK8 assay relative to mitoxantrone IC50; assay type: cell-based; method in brief: as §2
S1 [12] = test: Induction of apoptosis in human S1 cells assessed as viable cells at 10 uM incubated for 48 hrs in presence of topotecan by annexin V/propidium iodide staining based flow cytometry (reference value: 94.1%); assay type: functional; details: S1, 48 h, read-out: Activity
S1 [13] = test: Induction of pheophorbide A accumulation in human S1 cells at 20 uM incubated for 1 hr by FACScan flow cytometry; assay type: functional, cell-based
Method in brief: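 Cells held drug-free 7 days. 3 × 10^5 cells were suspended in IMDM with 5% FCS and loaded with pheophorbide A (ex 395/em 670 nm) for 1 h, with or without LCA (20 μM for single-concentration accumulation) or Ko143 3 μM as reference. Read immediately by flow cytometry. Efflux inhibition was run over a concentration range; mean ± SD of three experiments.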

S1-M1-80 [14] = test: Potentiation of topotecan-induced apoptosis in human S1-M1-80 cells harboring ABCG2 (unknown origin) assessed as viable cells at 10 uM incubated for 48 hrs by annexin V/propidium iodide staining based flow cytometry (reference value: 90.6%); assay type: functional; details: S1-M1-80, 48 h, read-out: Activity

Sequence of Multidrug resistance-associated protein 1 (P33527 whole entry): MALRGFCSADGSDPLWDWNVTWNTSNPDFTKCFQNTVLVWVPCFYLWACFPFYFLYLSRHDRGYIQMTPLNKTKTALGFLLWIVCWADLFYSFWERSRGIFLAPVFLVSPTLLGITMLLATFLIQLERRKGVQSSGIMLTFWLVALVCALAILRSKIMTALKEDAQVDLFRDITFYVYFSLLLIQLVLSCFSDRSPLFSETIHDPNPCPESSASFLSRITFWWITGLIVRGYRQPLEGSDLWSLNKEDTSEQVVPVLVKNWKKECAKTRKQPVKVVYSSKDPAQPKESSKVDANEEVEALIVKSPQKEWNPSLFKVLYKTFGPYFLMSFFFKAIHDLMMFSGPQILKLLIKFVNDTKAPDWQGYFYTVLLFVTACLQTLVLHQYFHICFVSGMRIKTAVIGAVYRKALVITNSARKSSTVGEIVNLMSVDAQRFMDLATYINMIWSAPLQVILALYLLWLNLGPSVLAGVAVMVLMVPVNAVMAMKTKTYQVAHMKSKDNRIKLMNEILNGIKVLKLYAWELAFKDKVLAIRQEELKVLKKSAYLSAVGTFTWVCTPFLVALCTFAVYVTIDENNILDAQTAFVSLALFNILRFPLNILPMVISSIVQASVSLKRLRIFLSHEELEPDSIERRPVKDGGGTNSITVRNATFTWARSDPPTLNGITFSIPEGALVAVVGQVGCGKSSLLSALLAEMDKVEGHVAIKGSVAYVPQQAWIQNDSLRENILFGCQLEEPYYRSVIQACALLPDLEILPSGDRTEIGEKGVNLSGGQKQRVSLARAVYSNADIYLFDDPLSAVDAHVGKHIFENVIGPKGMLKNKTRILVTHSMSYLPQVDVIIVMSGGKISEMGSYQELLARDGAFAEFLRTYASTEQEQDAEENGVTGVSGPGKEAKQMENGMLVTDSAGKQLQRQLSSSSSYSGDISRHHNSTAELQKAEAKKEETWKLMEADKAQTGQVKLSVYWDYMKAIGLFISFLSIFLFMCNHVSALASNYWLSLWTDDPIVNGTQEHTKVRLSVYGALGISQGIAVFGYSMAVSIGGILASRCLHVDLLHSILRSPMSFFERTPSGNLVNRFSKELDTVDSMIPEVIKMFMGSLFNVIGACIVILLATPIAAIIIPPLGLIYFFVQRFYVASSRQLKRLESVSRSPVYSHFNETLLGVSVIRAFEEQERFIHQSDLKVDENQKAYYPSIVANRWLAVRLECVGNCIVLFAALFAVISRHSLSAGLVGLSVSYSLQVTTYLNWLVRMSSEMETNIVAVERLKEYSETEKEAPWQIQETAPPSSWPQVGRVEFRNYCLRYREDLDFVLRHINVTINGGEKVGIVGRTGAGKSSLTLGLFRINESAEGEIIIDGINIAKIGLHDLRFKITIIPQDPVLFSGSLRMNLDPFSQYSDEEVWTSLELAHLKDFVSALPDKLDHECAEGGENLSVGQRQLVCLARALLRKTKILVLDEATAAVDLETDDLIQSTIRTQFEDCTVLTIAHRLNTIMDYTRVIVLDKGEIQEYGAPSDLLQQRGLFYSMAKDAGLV

Structure (SMILES): C=CC(C)(C)c1cc(/C=C/C(=O)c2ccc(O)cc2)c(OC)cc1O [LICOAGROCHACONE A]
- fold change (FC) [1]: 3.6
- fold change (FC) (HEK293 [2]): 1
- Activity [3]: Not Active
- fold change (FC) [4]: 3.9
- IC50 (S1-M1-80 [5]): 10 to 50 µM
- fold change (FC) (HEK293 [6]): 0.7
- fold change (FC) [7]: 2.7
- fold change (FC) (HEK293 [8]): 1
- fold change (FC) (S1 [9]): 0.8
- viability at 10 µM (S1 [10]): 95.4%
- fold change (FC) [11]: 7.1
- viability at 10 µM (S1 [12]): 44.1%
- Activity (S1 [13]): inactive
- viability at 10 µM (S1-M1-80 [14]): 67.8%
